The source made the active and inactive calls. No cut-off for these calls is given here.
Experiments:
MDA-MB-468 [1] = assay: Cell cycle arrest in human MDA-MB-468 cells assessed as accumulation at S phase at 1 uM after 72 hrs by flow cytometry analysis relative to control; format: functional
Outline: (§1)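 Cells seeded overnight at about 1 × 10^6 per plate, treated next morning, and harvested at set times. Fixed in 75% ethanol at -20°C for 12-24 h, then stained 1 h in PBS with 0.3% NP-40, 100 µg/ml RNase A and 100 µg/ml propidium iodide. Phase distribution read from DNA content by flow cytometry against sham-treated cells.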

MDA-MB-468 [2] = assay: Cell cycle arrest in human MDA-MB-468 cells assessed as accumulation at G0-G1 phase at 1 uM after 72 hrs by flow cytometry analysis relative to control; format: functional; outline: as §1
MDA-MB-468 [3] = assay: Cell cycle arrest in human MDA-MB-468 cells assessed as accumulation at sub-G1 phase at 1 uM after 72 hrs by flow cytometry analysis relative to control; format: functional; outline: as §1
MDA-MB-468 [4] = assay: Cell cycle arrest in human MDA-MB-468 cells assessed as accumulation at G2/M phase at 1 uM after 48 hrs by flow cytometry analysis relative to control; format: functional; outline: as §1
MDA-MB-468 [5] = assay: Cell cycle arrest in human MDA-MB-468 cells assessed as accumulation at S phase at 1 uM after 48 hrs by flow cytometry analysis relative to control; format: functional; outline: as §1
MDA-MB-468 [6] = assay: Cell cycle arrest in human MDA-MB-468 cells assessed as accumulation at G0-G1 phase at 1 uM after 48 hrs by flow cytometry analysis relative to control; format: functional; outline: as §1
MDA-MB-468 [7] = assay: Cell cycle arrest in human MDA-MB-468 cells assessed as accumulation at sub-G1 phase at 1 uM after 48 hrs by flow cytometry analysis relative to control; format: functional; outline: as §1
MDA-MB-468 [8] = assay: Cell cycle arrest in human MDA-MB-468 cells assessed as accumulation at G2/M phase at 1 uM after 24 hrs by flow cytometry analysis relative to control; format: functional; outline: as §1
MDA-MB-468 [9] = assay: Cell cycle arrest in human MDA-MB-468 cells assessed as accumulation at S phase at 1 uM after 24 hrs by flow cytometry analysis relative to control; format: functional; outline: as §1
MDA-MB-468 [10] = assay: Cell cycle arrest in human MDA-MB-468 cells assessed as accumulation at G0-G1 phase at 1 uM after 24 hrs by flow cytometry analysis relative to control; format: functional; outline: as §1
MDA-MB-468 [11] = assay: Cell cycle arrest in human MDA-MB-468 cells assessed as accumulation at sub-G1 phase at 1 uM after 24 hrs by flow cytometry analysis relative to control; format: functional; outline: as §1
MDA-MB-468 [12] = assay: Cell cycle arrest in human MDA-MB-468 cells assessed as accumulation at G2/M phase at 1 uM after 12 hrs by flow cytometry analysis relative to control; format: functional; outline: as §1
MDA-MB-468 [13] = assay: Cell cycle arrest in human MDA-MB-468 cells assessed as accumulation at S phase at 1 uM after 12 hrs by flow cytometry analysis relative to control; format: functional; outline: as §1
MDA-MB-468 [14] = assay: Cell cycle arrest in human MDA-MB-468 cells assessed as accumulation at G0-G1 phase at 1 uM after 12 hrs by flow cytometry analysis relative to control; format: functional; outline: as §1
MDA-MB-468 [15] = assay: Cell cycle arrest in human MDA-MB-468 cells assessed as accumulation at sub-G1 phase at 1 uM after 12 hrs by flow cytometry analysis relative to control; format: functional; outline: as §1
MDA-MB-468 [16] = assay: Cell cycle arrest in human MDA-MB-468 cells assessed as accumulation at G2/M phase at 1 uM after 72 hrs by flow cytometry analysis relative to control; format: functional; outline: as §1
MDA-MB-468 [17] = assay: Induction of DNA damage in human MDA-MB-468 cells at 1 uM after 24 hrs by immunostaining; format: functional, cell-based
Outline: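 γH2A.X (phospho-Ser139) immunostaining, with HeLa at 6 µM for 24 or 48 h and MDA-MB468 at 1 µM. Cells on coverslips fixed and permeabilized in ice-cold methanol at -20°C. Blocked in 1% FBS, primary antibody 1:200 overnight at 4°C, then fluorophore-conjugated secondary 1 h. DNA counterstained with DRAQ5.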

HeLa = assay: Antiproliferative activity against human HeLa cells after 72 hrs by SRB assay; format: functional, cell-based
Outline: (§2)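 Cells seeded at 4,000-5,000/well for 16 h, then exposed 72 h to serial dilutions of compound in DMSO; sham DMSO as 100% and TCA-treated wells as 0%. Fixed in 10% TCA at 4°C for 1 h, stained with 0.4% SRB for 30 min, dye solubilised in 10 mmol Tris pH 10.5, read at 540 nm. IC50 from sigmoidal dose-response curves; two biological replicates, four technical each.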

MCF7 = assay: Antiproliferative activity against human MCF7 cells after 72 hrs by SRB assay; format: functional, cell-based; details: MCF7, 72 h
Outline: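 Cells seeded at 4,000-5,000/well for 16 h, then exposed 72 h to serial dilutions of compound in DMSO; sham DMSO as 100% and TCA-treated wells as 0%. IC50 from sigmoidal dose-response curves; two biological replicates, four technical each.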

MDA-MB-231 = assay: Antiproliferative activity against human MDA-MB-231 cells after 72 hrs by SRB assay; format: functional, cell-based; details: MDA-MB-231, 72 h; outline: as §2
MDA-MB-468 [18] = assay: Antiproliferative activity against human MDA-MB-468 cells after 72 hrs by SRB assay; format: functional, cell-based; details: MDA-MB-468, 72 h; outline: as §2
[19] = Antiproliferative activity against human 184B5 cells after 72 hrs by SRB assay; format: cell-based; details: 184B5, 72 h; outline: as §2
Tubulin (Homo sapiens) = Tubulin (Homo sapiens) (UniProt P68371+Q9H4B7+P0DPH7+P68366+Q13509+Q71U36+P04350+Q3ZCM7+P07437+P68363+Q9BQE3+Q6PEY2+Q13885+Q9BVA1+Q9BUF5); details: 5 uM

Structure (SMILES) | IC50 (HeLa) | IC50 (MCF7) | IC50 (MDA-MB-231) | IC50 (MDA-MB-468 [18]) | IC50 [19] | other results
Fc1ccc(/C=C/c2cc3ccccc3nc2Cl)cc1 | > 50 µM | 15.1 µM | > 50 µM | 0.12 µM | 38.5 µM | Activity (MDA-MB-468 [1]): 11.4%; Activity (MDA-MB-468 [2]): 16.1%; Activity (MDA-MB-468 [3]): 65%; Activity (MDA-MB-468 [4]): 15%; Activity (MDA-MB-468 [5]): 22%; Activity (MDA-MB-468 [6]): 21.8%; Activity (MDA-MB-468 [7]): 40.6%; Activity (MDA-MB-468 [8]): 20.2%; Activity (MDA-MB-468 [9]): 41.7%; Activity (MDA-MB-468 [10]): 23.1%; Activity (MDA-MB-468 [11]): 13.7%; Activity (MDA-MB-468 [12]): 21.9%; Activity (MDA-MB-468 [13]): 34.5%; Activity (MDA-MB-468 [14]): 37%; Activity (MDA-MB-468 [15]): 5%; Activity (MDA-MB-468 [16]): 6.7%; Activity (MDA-MB-468 [17]): Active
CCN(CC)CCCC(C)Nc1ccnc2cc(Cl)ccc12 (stereo not drawn) [CHLOROQUINE] | 30 µM | – | 36.5 µM | 19.9 µM | 63.1 µM | –
CC(=O)O[C@H]1C(=O)[C@@]2(C)[C@H]([C@H](OC(=O)c3ccccc3)[C@]3(O)C[C@H](OC(=O)[C@H](O)[C@@H](NC(=O)c4ccccc4)c4ccccc4)C(C)=C1C3(C)C)[C@]1(OC(C)=O)CO[C@@H]1C[C@@H]2O [PACLITAXEL] | 0.00229 µM | – | 0.00256 µM | 0.00387 µM | 0.00232 µM | –
COc1ccc2nc(Cl)c(/C=C\c3cccc(C(F)(F)F)c3)cc2c1 | 3.03 µM | 2.78 µM | 3.28 µM | 3.91 µM | 5.58 µM | –
COc1ccc2nc(Cl)c(/C=C\c3ccccc3C(F)(F)F)cc2c1 | 2.6 µM | 4.47 µM | 2.77 µM | 4.98 µM | 5.31 µM | –
COc1ccc2nc(Cl)c(/C=C\c3ccc(C(F)(F)F)cc3C(F)(F)F)cc2c1 | > 50 µM | > 50 µM | > 50 µM | > 50 µM | > 50 µM | –
FC(F)(F)c1cc(/C=C\c2cc3ccccc3nc2Cl)cc(C(F)(F)F)c1 | 6.78 µM | 7.46 µM | 10.1 µM | 10.5 µM | 13.7 µM | –
FC(F)(F)c1ccc(/C=C\c2cc3ccccc3nc2Cl)cc1 | 4.22 µM | 4.26 µM | 5.36 µM | 7.38 µM | 7.94 µM | –
COC(=O)Nc1nc2cc(C(=O)c3cccs3)ccc2[nH]1 | – | – | – | – | – | inhibition (Tubulin (Homo sapiens)): Active
Fc1ccc(/C=C\c2cc3ccc(Cl)cc3nc2Cl)cc1 | 38.6 µM | 16.9 µM | 42.6 µM | 10.9 µM | 26.9 µM | –
FC(F)(F)c1cccc(/C=C\c2cc3cc4c(cc3nc2Cl)OCO4)c1 | 20.1 µM | 18.9 µM | 26 µM | > 50 µM | 17 µM | –
COc1ccc2nc(Cl)c(/C=C/c3ccc(F)cc3)cc2c1 | > 50 µM | 14.1 µM | 11 µM | 14.8 µM | 9.74 µM | –
COc1ccc2nc(Cl)c(/C=C/c3ccc(C(F)(F)F)cc3)cc2c1 | > 50 µM | 47 µM | 48.8 µM | > 50 µM | 33.5 µM | –
FC(F)(F)c1cccc(/C=C/c2cc3ccccc3nc2Cl)c1 | 20.3 µM | 24.4 µM | 45 µM | 24 µM | 24.7 µM | –
FC(F)(F)c1ccc(/C=C\c2cc3ccccc3nc2Cl)c(C(F)(F)F)c1 | 35.9 µM | 10.5 µM | 41.8 µM | – | – | –
COc1ccc2nc(Cl)c(/C=C\c3ccc(F)cc3)cc2c1 | 9.67 µM | 8.97 µM | 11.4 µM | 15.2 µM | 19.2 µM | –
Fc1ccc(/C=C\c2cc3ccccc3nc2Cl)cc1 | 24.9 µM | 20.3 µM | 24 µM | 5.29 µM | 35.7 µM | –
FC(F)(F)c1cc(/C=C\c2cc3ccc(Cl)cc3nc2Cl)cc(C(F)(F)F)c1 | 41.4 µM | 41.7 µM | > 50 µM | > 50 µM | 43 µM | –
COc1ccc2nc(Cl)c(/C=C\c3cc(C(F)(F)F)cc(C(F)(F)F)c3)cc2c1 | 4.14 µM | 4.7 µM | 4.47 µM | 5.79 µM | 7.97 µM | –
CC[C@@]1(O)C(=O)OCc2c1cc1n(c2=O)Cc2cc3ccccc3nc2-1 [CAMPTOTHECIN] | 0.00613 µM | – | 0.00577 µM | 0.0148 µM | 0.00496 µM | –
FC(F)(F)c1cc(/C=C\c2cc3cc4c(cc3nc2Cl)OCO4)cc(C(F)(F)F)c1 | > 50 µM | > 50 µM | > 50 µM | > 50 µM | > 50 µM | –
COc1ccc2nc(Cl)c(/C=C\c3ccc(C(F)(F)F)cc3)cc2c1 | 16.2 µM | 12.4 µM | 22.8 µM | 22.7 µM | 40 µM | –
FC(F)(F)c1ccc(/C=C\c2cc3ccc(Cl)cc3nc2Cl)cc1 | 12.6 µM | 6.45 µM | 13.6 µM | 16.1 µM | 26.4 µM | –

Reference: ChEMBL document CHEMBL3739264, “Synthesis and bio-evaluation of novel quinolino-stilbene derivatives as potential anticancer agents” (Bioorg Med Chem, 2015)
